Laboratory results: ChEMBL document CHEMBL1138601, “Diversity-oriented synthesis of a cytisine-inspired pyridone library leading to the discovery of novel inhibitors of Bcl-2” (Bioorg Med Chem Lett, 2009)

Experiments:
Bcl-2-like protein 1 = Bcl-2-like protein 1 (Homo sapiens, UniProt Q07817); test: Displacement of fluorescently-tagged BH3 peptide from Bcl-XL by chemiluminescent nitrogen detection method
How it was run: (§1)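 Solution-phase competition binding in HTS format. Inhibitors compete with a fluorescently tagged BH3 peptide for Bcl-2 or Bcl-xL. Library compounds were first screened at one fixed concentration. Hits exceeding three standard deviations above assay error were then run in a multi-point dilution series, and Ki values were derived from that series.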

[1] = biological target: Apoptosis regulator Bcl-2 (Homo sapiens, UniProt P10415); test: Displacement of fluorescently-tagged BH3 peptide from Bcl-2 by chemiluminescent nitrogen detection method; how it was run: as §1
Sequence of Apoptosis regulator Bcl-2 (P10415 whole entry): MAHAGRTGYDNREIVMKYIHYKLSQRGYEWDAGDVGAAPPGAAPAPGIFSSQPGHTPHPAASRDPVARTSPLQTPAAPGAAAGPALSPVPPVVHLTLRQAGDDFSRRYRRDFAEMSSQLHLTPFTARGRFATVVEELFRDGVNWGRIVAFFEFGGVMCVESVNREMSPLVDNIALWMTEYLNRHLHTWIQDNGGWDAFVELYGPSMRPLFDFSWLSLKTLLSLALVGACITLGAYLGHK

Sequence of Bcl-2-like protein 1 (Q07817 whole entry): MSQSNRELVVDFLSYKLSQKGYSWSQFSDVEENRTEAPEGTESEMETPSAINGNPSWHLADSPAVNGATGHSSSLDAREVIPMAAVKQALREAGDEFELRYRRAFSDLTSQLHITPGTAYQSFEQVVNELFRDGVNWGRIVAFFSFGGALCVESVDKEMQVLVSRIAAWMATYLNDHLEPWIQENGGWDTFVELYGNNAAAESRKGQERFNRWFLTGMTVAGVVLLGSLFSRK

| SMILES | Ki (Bcl-2-like protein 1) [µM] | Ki [1] [µM] |
| --- | --- | --- |
| O=C([C@@H]1[C@@H](CO)[C@@H]2Cn3c(cccc3=O)[C@@H]2N1Cc1ccc(Cl)c(Cl)c1)N1CCC(Cc2ccccc2)CC1 | > 100 | 1.2 |
| O=C([C@@H]1[C@@H](CO)[C@@H]2Cn3c(cccc3=O)[C@@H]2N1Cc1ccc(Oc2ccccc2)cc1)N1CCC(c2ccc(F)cc2)CC1 | > 100 | 6.8 |
| O=C(NCCN1CCCCC1)[C@@H]1[C@@H](CO)[C@@H]2Cn3c(cccc3=O)[C@H]1N2c1nc(-c2ccc(Cl)cc2)c(-c2ccccc2)s1 | 6 | 2.5 |
| COCCNC(=O)[C@@H]1[C@@H](CO)[C@@H]2Cn3c(cccc3=O)[C@H]1N2c1nc(-c2ccc(Cl)cc2)c(-c2ccccc2)s1 | > 100 | 4.3 |
| O=C(NCCN1CCCCC1)[C@H]1[C@H](CO)[C@H]2Cn3c(cccc3=O)[C@@H]1N2c1nc(-c2ccc(Cl)cc2)c(-c2ccccc2)s1 | 11 | 1.5 |
| O=C(NCCCN1CCCC1)[C@@H]1[C@@H](CO)[C@@H]2Cn3c(cccc3=O)[C@H]1N2c1nc(-c2ccc(Cl)cc2)c(-c2ccccc2)s1 | 5.7 | 3 |
| CN(C)CCNC(=O)[C@@H]1[C@@H](CO)[C@@H]2Cn3c(cccc3=O)[C@H]1N2c1nc(-c2ccc(Cl)cc2)c(-c2ccccc2)s1 | 5.7 | 2 |
| COCCNC(=O)[C@H]1[C@H](CO)[C@H]2Cn3c(cccc3=O)[C@@H]1N2c1nc(-c2ccc(Cl)cc2)c(-c2ccccc2)s1 | > 100 | 14 |
| O=C([C@@H]1[C@@H](CO)[C@@H]2Cn3c(cccc3=O)[C@@H]2N1Cc1ccc(Oc2ccccc2)cc1)N1CCC(Cc2ccccc2)CC1 | > 100 | 5.2 |
| CN(C)CCNC(=O)[C@H]1[C@H](CO)[C@H]2Cn3c(cccc3=O)[C@@H]1N2c1nc(-c2ccc(Cl)cc2)c(-c2ccccc2)s1 | 6.6 | 1.3 |
| O=C(N[C@H]1CCN(Cc2ccccc2)C1)[C@H]1[C@H](CO)[C@H]2Cn3c(cccc3=O)[C@H]2N1CC1CCCCC1 | > 100 | 4.1 |
| O=C(NCCCN1CCCC1)[C@H]1[C@H](CO)[C@H]2Cn3c(cccc3=O)[C@@H]1N2c1nc(-c2ccc(Cl)cc2)c(-c2ccccc2)s1 | 7.8 | 1.6 |
| O=C(N[C@@H]1CCN(Cc2ccccc2)C1)[C@H]1[C@H](CO)[C@H]2Cn3c(cccc3=O)[C@H]2N1CC1CCCCC1 | > 100 | 7.8 |
| O=C([C@@H]1[C@@H](CO)[C@@H]2Cn3c(cccc3=O)[C@@H]2N1Cc1ccc(Cl)c(Cl)c1)N1CCC(c2ccc(F)cc2)CC1 | > 100 | 2.2 |
| O=C(NCc1ccc(Oc2ccccc2)cc1)[C@H]1[C@H](CO)[C@H]2Cn3c(cccc3=O)[C@H]2N1CC1CCCCC1 | > 100 | 8.4 |
| O=C(NC1Cc2ccccc2C1)[C@H]1[C@H](CO)[C@H]2Cn3c(cccc3=O)[C@H]2N1CC1CCCCC1 | > 100 | 5.4 |
